Experimental data gathered from unrelated publications.
Target: Membrane-associated tyrosine- and threonine-specific cdc2-inhibitory kinase (PKMYT1, Homo sapiens, UniProt Q99640)
Residues used in one study (Q99640 1-499): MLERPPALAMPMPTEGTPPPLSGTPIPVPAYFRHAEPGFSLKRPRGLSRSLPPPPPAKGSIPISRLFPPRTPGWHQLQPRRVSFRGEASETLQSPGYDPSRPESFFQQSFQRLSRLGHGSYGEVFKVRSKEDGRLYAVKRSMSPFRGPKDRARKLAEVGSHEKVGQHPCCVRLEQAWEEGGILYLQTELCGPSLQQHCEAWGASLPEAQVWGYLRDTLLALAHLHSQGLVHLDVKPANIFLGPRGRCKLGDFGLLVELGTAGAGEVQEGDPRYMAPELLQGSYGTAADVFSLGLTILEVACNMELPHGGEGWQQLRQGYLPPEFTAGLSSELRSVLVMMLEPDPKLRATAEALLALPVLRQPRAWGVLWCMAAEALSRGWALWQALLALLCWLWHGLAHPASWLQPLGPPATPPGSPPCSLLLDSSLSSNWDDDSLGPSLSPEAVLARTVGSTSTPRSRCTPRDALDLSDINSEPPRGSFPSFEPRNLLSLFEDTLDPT

Structure (SMILES)	observed	mode	technique	concentration	measurement	result
c1cnn2ncc(-c3ccnc(N4CCC45COC5)n3)c2c1	binding	–	–	1 µM	remaining binding	97%
C[C@H](NC(=O)c1cnc2n1[C@](C)(Cc1ccc(C#N)cc1)C(=O)N2c1cc(Cl)c(F)c(Cl)c1)C(=O)NC1(c2ccccn2)CC1	cell-free assay	–	competition with immobilised ligand	1 µM	remaining binding	79%
C[C@@H]1CCN(c2nccc(-c3cnn4ncccc34)n2)C1	binding	–	–	1 µM	remaining binding	99%
Nc1ncnc2occ(-c3ccc(NC(=O)Nc4cc(C(F)(F)F)ccc4F)cc3)c12	cell-free assay	inhibitor	–	20 µM	remaining signal	75%
O=C(Nc1cnn(-c2csc(C(=O)NC3COC3)c2)c1)Nc1c(F)cccc1Cl	enzyme activity	inhibitor	–	5 µM	remaining activity	89.6%
CC(C)(C)c1nc(-c2cccc(NS(=O)(=O)c3c(F)cccc3F)c2F)c(-c2ccnc(N)n2)s1	enzyme activity	inhibitor	radiometric	1 µM	remaining activity	88%
C=CCn1c(=O)c2cnc(Nc3ccc(N4CCN(C)CC4)cc3)nc2n1-c1cccc(C(C)(C)O)n1	thermal stability	–	DSF	100 µM	ΔTm	3 °C
O=C(Nc1cnn(-c2csc(C(=O)NC3COC3)c2)c1)Nc1ccccc1Cl	enzyme activity	inhibitor	–	5 µM	remaining activity	87%
CC(C)(C)c1nc2c(s1)c1nc(N)ncc1c1ccc(NS(=O)(=O)c3c(F)cccc3F)c(F)c12	enzyme activity	inhibitor	radiometric	1 µM	remaining activity	84%
Cc1ccc(C(=O)Nc2ccc(CN3CCN(C)CC3)c(C(F)(F)F)c2)cc1C#Cc1cnc2cccnn12	enzyme activity	inhibitor	–	23.5 nM	remaining activity	84%
CNCc1ccccc1-c1csc([C@H](C)Nc2nc(C)nc3cc(OC)c(OC)cc23)c1	cell-free assay	–	competition with immobilised ligand	1 µM	remaining binding	100%
